RAD52 anneal inh – inhibitors of human RAD52 DNA annealing; P43351; recombinant RAD52 DNA annealing, FRET fluorescence; inhibition, % at 18.7 µM; hit rate 0.46% among 360,000; AID 651710;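 active = every replicate showing at least 50% inhibition; inconclusive = mean inhibition at least 50% but not in every replicate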
PglD inh – inhibitors of Campylobacter jejuni PglD acetyltransferase. purified PglD enzyme, DTNB colorimetric CoA detection. inhibition, % at 12.5 µM. hit rate 0.098% among 360,000; in the data active = inhibition above about 16%, passing the limit was not always enough; inconclusive = no clear call, values can overlap the other calls
Ecoli rRNA inh – selective bacterial rRNA inhibition in E. coli; E. coli WT GFP vs humanized-ribosome RFP mutants, fluorescence, 24 h; stronger effect = lower value; DMSO median 0, no signal -100; AID 720706; hit rate 1.6% among 350,000; GFP signal change (wild-type ribosome), % (no concentration beside the values);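 active = significant combined selectivity score with lowered wild-type GFP, culture density cut under 30%, mutant RFP and density less affected; inactive = any of these conditions unmet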
E-selectin induc – E-selectin induction on HUVECs | activation, % at 7.58 µM | hit rate 0.37% among 260,000 | P16581 | AID 686992 | HUVEC E-selectin immunofluorescence imaging; normalized: neutral wells 0, TNF-alpha wells 100;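 active = mean E-selectin-positive cell signal at least 10% of the positive control, reached in at least 60% of replicates, without over 20% cell loss; inconclusive = no rule given, readout overlaps actives, possibly toxicity-flagged; inactive = the rest, including those meeting only one limit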
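Material: HUVEC primary endothelial cells; Amount: 3,000 cells per well; Dosing: single concentration; Medium: EGM-2 growth medium on 0.1% gelatin-coated wells; Read-out basis: percent E-selectin-positive cells; Signal: immunofluorescence imaging; Control set: TNF-alpha, DMSO.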
XiGFP reactiv – X-chromosome reactivation activator | XiGFP mouse fibroblasts, % GFP-positive cells imaging, 3 d; cells co-treated with 5-aza-dC sensitizer; scaled so ellipticine positive control = 100% | hit rate 0.055% among 360,000 | activation, % at 7.58 µM;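 active = mean normalized replicate activation at least 10% and every replicate at or above 10%; inconclusive = only one of the two criteria met; inactive = mean below 10% and not all replicates reach 10%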;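 also: 0% = median of on-plate neutral control wells and 100% = ellipticine 6 µM median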
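Assay system: SV40-immortalized XiGFP fibroblast cells, line 68-5-11; buffer or medium: DMEM plus 5-aza-dC sensitizer; compound: one concentration, pinned; timing: compounds 3 days, fix/stain 15 min at room temperature; benchmarks: positive control ellipticine, 6 µM final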
RAD54 inh – blocks human RAD54 Holliday junction branch migration; hit rate 0.14% among 360,000; AID 602329; inhibition, % at 10.4 µM; FAM/BHQ fluorescence; Q92698;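 active = mean normalized replicate activity at least 40 and at least half of replicates scoring 40 or more; inconclusive = only one of the two criteria met; inactive = mean below 40 and under half of replicates reaching 40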;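 also: 0% = median of neutral control wells and 100% = median of positive control wells; inhibitors cause a drop in the FAM fluorescence signal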
Target sequence (Q92698 whole entry, looked up): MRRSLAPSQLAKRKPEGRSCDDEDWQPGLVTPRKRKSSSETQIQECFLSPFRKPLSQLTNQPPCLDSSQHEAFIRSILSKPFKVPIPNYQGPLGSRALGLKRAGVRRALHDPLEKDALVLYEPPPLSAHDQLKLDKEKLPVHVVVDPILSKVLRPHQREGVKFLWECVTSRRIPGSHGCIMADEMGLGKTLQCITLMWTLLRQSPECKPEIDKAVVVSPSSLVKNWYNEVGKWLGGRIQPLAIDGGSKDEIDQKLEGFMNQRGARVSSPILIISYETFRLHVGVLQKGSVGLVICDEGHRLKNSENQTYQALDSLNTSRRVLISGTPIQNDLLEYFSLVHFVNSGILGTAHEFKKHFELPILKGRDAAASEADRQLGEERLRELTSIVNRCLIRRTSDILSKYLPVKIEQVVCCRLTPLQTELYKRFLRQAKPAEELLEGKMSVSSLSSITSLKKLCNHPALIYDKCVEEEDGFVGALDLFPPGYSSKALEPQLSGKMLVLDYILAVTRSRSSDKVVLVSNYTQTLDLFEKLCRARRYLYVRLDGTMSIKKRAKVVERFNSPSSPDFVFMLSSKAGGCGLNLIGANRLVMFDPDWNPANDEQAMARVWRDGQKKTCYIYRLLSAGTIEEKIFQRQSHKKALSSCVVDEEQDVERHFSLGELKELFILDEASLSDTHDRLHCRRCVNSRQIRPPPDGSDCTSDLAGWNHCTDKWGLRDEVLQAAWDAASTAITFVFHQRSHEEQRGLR
An asterisk follows results filed as active; u = inconclusive; x = not tested or not shown; ! = a repeat was not active. Compounds with a hit are over-represented: about 2% of the library has one in this group of screens.

SMILES	RAD52 anneal inh	PglD inh	Ecoli rRNA inh	E-selectin induc	XiGFP reactiv	RAD54 inh
Cc1cc(/C=N/NC(N)=S)c(C)n1-c1ccc(Cl)c(Cl)c1	-8.2	x	-2.6	x	4.5	x
Nc1nc(Nc2cccc(F)c2)nc(N2CCOCC2)c1[N+](=O)[O-]	-2.9	2.3	-29.1*	0.0	0.0	0.0
O=c1c(O)c(-c2ccccc2)oc2cc(O)cc(O)c12	-6.6	1.7	x	x	x	4.2
O=C(NCc1ccco1)N1c2ccccc2Sc2ccccc21	-15.3	-0.5	-24.0*	x	x	-2.9
C[C@@H]1CN([C@H](C)CO)C(=O)Cc2cc(NC(=O)Nc3ccc(C(F)(F)F)cc3)ccc2O[C@H]1CN(C)C(=O)Nc1ccc(F)cc1	-12.2	0.2	-1.7	-0.5	-1.2	2.3
CC(C)N1CCc2c(sc(NC(=O)c3ccc(S(=O)(=O)N4CCCCC4C)cc3)c2C(N)=O)C1 (stereo unspecified)	-6.9	3.2	-8.1	0.3	-0.1	-1.4
O=C(NCC[C@H]1CC[C@@H](NC(=O)c2ccc3c(c2)OCO3)[C@@H](CO)O1)Nc1cc(F)ccc1F	2.9	-2.9	-4.6	-0.2	0.5	0.3
COc1ccc(CN(C)C[C@@H]2OCCCC[C@H](C)Oc3ccc(NS(=O)(=O)c4ccc(Cl)cc4)cc3C(=O)N([C@H](C)CO)C[C@@H]2C)cc1	55.3*	2.1	-12.0	x	0.0	-1.4
CO[C@@H]1CN(C)C(=O)c2ccc(NC(C)=O)cc2OC[C@@H](C)N(C(=O)c2ccccc2)C[C@H]1C	x	x	0.8	x	0.0	x
O=C(C[C@H]1CC[C@H]2[C@@H](COC[C@H](O)CN2S(=O)(=O)c2ccccc2)O1)NCc1ccc(-c2ccccc2)cc1	91.9*	-0.7	-8.7	0.3	0.0	2.5
N#C[C@H]1[C@H](c2ccc(-c3ccccc3F)cc2)[C@H](CO)N1C(=O)Cc1ccccc1	-29.8	2.7	-7.3	0.0	0.4	-4.6
C[C@H]1CNC(=O)c2c(C(=O)Nc3ccc(CNC(=O)OC(C)(C)C)cc3)ncn21	-11.9	4.0	-24.8*	-0.5	-0.1	5.5
Cc1c(Cc2ccc3c(c2)OCO3)sc(NC(=O)C2CC2)c1C(N)=O	-5.7	0.0	-26.8*	0.5	-0.1	-3.1
Oc1ccc(Cl)cc1CNCc1ccc(F)c(F)c1	15.3	-1.0	-10.8	0.0	0.0	3.5
CCOC(=O)c1cnc2c(c(C)nn2C)c1Oc1ccccc1F	-7.8	x	-31.9*	x	0.3	x
CN1C(=O)c2cc(NC(=O)Nc3cccc(Cl)c3)ccc2OC[C@H]2O[C@H](CC(=O)O)CC[C@@H]21	-0.1	4.7	3.6	0.1	-0.1	-0.3
Cc1ccc(-c2ccc(C3[C@@H]4CN(Cc5cccc(F)c5)C[C@H]3N4)cc2)cc1 (stereo partly specified)	53.9*	x	-54.9	1.0	-0.1	x
O=C(NCc1ccncn1)[C@@H]1[C@@H](CO)[C@@H]2Cn3c(ccc(-c4ccncc4)c3=O)[C@@H]2N1CC1CC1	-25.4	-1.1	1.6	0.0	0.0	-2.1
Cn1c(=O)c2c(nc(N/N=C/c3ccncc3)n2Cc2ccccc2)n(C)c1=O	0.7	-0.9	-29.2*	-0.2	0.0	15.7
Cc1nn(-c2ccccc2)nc1C(N)=O	8.0	-5.3	4.2	2.4	0.1	13.8
COCC#Cc1cnc2c(c1)C(=O)N([C@H](C)CO)C[C@@H](C)[C@H](CN(C)C(=O)C1CCC1)O2	3.0	12.8	2.6	0.8	0.2	-6.5
NNC(=O)c1ccc2[nH]c3c(c2c1)CCCC3	-0.8	x	0.5	x	0.0	x
Cc1cc(C)nc(NC(=O)c2ccc(COc3ccccc3Cl)cc2)c1	-6.5	7.4	-23.8*	x	-0.1	-4.1
O=C(O)c1csc(N/N=C/c2ccc(Br)cc2)n1	-26.8	x	-28.4*	6.2	0.2	x
CCCn1cnc2cc(NCc3cccc(OC)c3O)ccc21	x	-4.4	x	x	x	-7.3
SMILES	RAD52 anneal inh	PglD inh	Ecoli rRNA inh	E-selectin induc	XiGFP reactiv	RAD54 inh
Cc1ccc(-c2ccc(C3[C@@H]4CN(Cc5cccnc5)C[C@H]3N4)cc2)cc1 (stereo partly specified)	53.3*!	x	-3.0	0.0	0.0	x
O=C(NNC(=O)c1cc(-c2cccnc2)nc2ccccc12)Nc1ccc(Cl)cc1	-21.2	x	-29.3*	4.5	-0.1	x
COc1ccccc1NS(=O)(=O)c1c(C)[nH]c(C)c1C(=O)N1CCCC1	-7.4	0.4	9.0	49.8*	0.3	3.7
COC(=O)N/N=C/c1cccs1	-15.0	x	13.4	x	0.0	x
COc1ccc(CCNc2nc(-c3ccncc3)cs2)cc1OC	7.7	x	-27.3*	0.4	0.1	x
Cc1nc(-c2cccc(NC(=O)c3ccc(Cl)c(S(=O)(=O)N4CCCC4)c3)c2)cs1	-47.6	1.5	-8.3	0.0	0.3	3.0
Cc1noc(C)c1NC(=O)N(C)C[C@@H]1OCCCC[C@H](C)Oc2ccc(NS(=O)(=O)c3ccccc3)cc2C(=O)N([C@H](C)CO)C[C@@H]1C	12.6	-0.4	-2.3	0.2	0.2	3.6
N#Cc1cccc(-c2ccc3c(c2)[C@H]2[C@H](CCN2C(=O)c2ccc4c(c2)OCO4)[C@H](CO)N3)c1	-95.4	1.3	-1.8	-0.5	-0.1	5.8
CCOC(=O)c1cnc2c(C)c(C)ccc2c1NCCN1CCOCC1	0.5	-3.7	18.4	x	0.3	19.6
Cc1ccc(-c2ccc(=O)n(Cc3c(F)cccc3Cl)n2)cc1	-11.1	-1.3	-26.6*	0.0	0.0	10.0
Cn1nc(-c2ccccc2)cc1NS(=O)(=O)c1ccccc1	-2.4	x	-1.6	x	0.2	x
COCC(=O)N1CCC2(CC1)CN(C(=O)c1ccccn1)[C@H](CO)c1c2c2ccc(OC)cc2n1C	3.5	x	2.2	-0.3	0.0	x
COc1ccc2c3c([nH]c2c1)[C@H](CO)NCC31CCN(C(=O)Nc2ccc(F)cc2)CC1	x	x	-2.8	x	0.0	x
C[C@H](CO)N1C[C@H](C)[C@H](CN(C)Cc2ccc(Cl)c(Cl)c2)Oc2c(NC(=O)CCCCCC(=O)Nc3ccccc3N)cccc2C1=O	-5.0	x	-6.9	409.7*	0.7	x
CS(=O)(=O)N1C[C@H](O)COC[C@@H]2O[C@H](CC(=O)NCc3ccc(-c4ccccc4)cc3)CC[C@H]21	57.5*	1.1	-31.2	0.3	0.1	0.2
CNC[C@@H]1Oc2c(cccc2N(C)C)C(=O)N(C)C[C@H]1C	x	x	1.6	x	0.1	x
Cc1csc(N/N=C/c2ccccn2)n1	-5.2	x	-31.6*	-1.7	0.0	x
C[C@@H]1CN([C@H](C)CO)C(=O)c2cc(NC(=O)C3CCCCC3)ccc2O[C@H]1CN(C)C(=O)Nc1ccc2c(c1)OCO2	x	-6.7	1.6	176.9*	0.4	-22.5

Compound activity from PubChem.
